Assay outcomes deposited in PubChem by Broad Institute.
AF4-AF9 inh: inhibitors of human MLL-AF4/AF9 interaction; P42568; AlphaScreen, biotin-AF4 peptide binding to FLAG-AF9; inhibition, % at 10 µM; hit rate 0.47% among 350,000;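 active = every replicate reaching a set inhibition limit, whatever the replicate mean, cut at about 25% in these data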;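 note: 0% = plate neutral control median and 100% = total signal loss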
ERAP1 inh: inhibitors of human ERAP1 aminopeptidase. inhibition, % at 10.7 µM. hit rate 0.15% among 340,000. recombinant ERAP1, Leu-AMC fluorescence, 60 min. Q9NZ08. AID 652197;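 active = mean replicate inhibition of at least 30%, or all replicates individually reaching that 30% level; inactive = mean below 30% and not every replicate reaching it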;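 note: 0% = neutral control wells and 100% = L-leucinethiol positive control wells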
GSIS activator: primary screen for activators of insulin secretion dependent on glucose, INS-1E cells, GLuc reporter luminescence. activation, % at 16.6 µM. hit rate 0.61% among 370,000. INS-1E GLuc reporter insulin secretion, 2-3 h;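 active = lowest replicate activation of at least 40%, so every replicate reaches that level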;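 note: 0% = median of neutral control wells and 100% = median of IBMX positive control wells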
RAD52 anneal inh: inhibitors of human RAD52 DNA annealing. recombinant RAD52 DNA annealing, FRET fluorescence. inhibition, % at 18.7 µM. hit rate 0.46% among 360,000. P43351;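 active = every replicate showing at least 50% inhibition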
S100A4 inh HTS: blocks human S100A4 binding to myosin IIA peptide | P26447 | S100A4/TAMRA-MyoIIA peptide fluorescence polarization | inhibition, % at 10.7 µM | hit rate 0.14% among 360,000;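 active = mean inhibition of at least 70% across replicates, with every replicate also reaching that level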
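Test system – S100A4 monomer (human) · Compound – single-point compound testing · Schedule – 5 min incubation before reading · Probe or stimulus – TAMRA-labelled myosin IIA heavy-chain peptide probe, 5 nM · Benchmarks – neutral control DMSO, positive control TFP · Medium – Calcium-containing HEPES buffer, pH 7.2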
Active calls of the source: *; i = inactive; . = not tested or not shown. Only some compounds are listed: those with a hit (about 1.5% of all), similar ones and a draw of the others.

SMILES	AF4-AF9 inh	ERAP1 inh	GSIS activator	RAD52 anneal inh	S100A4 inh HTS
Cc1ccc(/C=C2/SC(=O)N(CC(=O)N3CCOCC3)C2=O)s1	5.2	1.8	1.4	i	105.9*
Cc1noc(C)c1S(=O)(=O)N(C)C[C@@H]1OCCCC[C@H](C)Oc2ccc(NC(=O)C3CCCCC3)cc2C(=O)N([C@H](C)CO)C[C@@H]1C	2.2	-0.9	-15.9	-35.6	12.2
Cc1ccc(-n2nnnc2SCC(=O)Nc2ncc(Cc3ccccc3Cl)s2)cc1	.	.	155.6*	.	.
C[C@@H]1CN([C@@H](C)CO)C(=O)c2cccc(NC(=O)c3ccncc3)c2O[C@H]1CN(C)Cc1ccc(Oc2ccccc2)cc1	3.2	2.5	.	-16.4	2.5
O=c1c2ccccc2nc(-c2ccco2)n1/N=C/c1ccccc1O	.	.	69.4*	.	.
O=C(Nc1ccc2c(c1)[C@@H]1C[C@H](CC(=O)N3CCc4ccccc4C3)O[C@H](CO)[C@@H]1O2)c1cccnc1	2.5	0.6	-2.0	10.3	-35.0
C=CCOc1cccc(C(=O)N2CCC(CCC(=O)NC3CC3)CC2)c1	-8.4	-0.2	54.3*	-5.4	-0.4
CC(C)NC(=O)N1C[C@@H]2C(c3ccc(Br)cc3)[C@H](C1)N2Cc1ccc(F)cc1 (stereo not given in full)	.	.	-33.4	.	.
COc1ccc(NC(=O)Nc2ccc3c(c2)C(=O)N([C@@H](C)CO)C[C@H](C)[C@@H](CN(C)Cc2ccccc2)OCCCC[C@@H](C)O3)cc1	11.8	-1.3	-24.7	55.7*	4.3
CO[C@H]1O[C@H](CO)[C@@H](OC(=O)Nc2cccc(F)c2)[C@H](OC(=O)Nc2ccc3c(c2)OCO3)[C@@H]1OC(=O)Nc1ccc2c(c1)OCO2	20.6	-2.2	.	-2.7	-5.0
CC(C)Cn1c2c(c(=O)[nH]c1=O)C(C(F)(F)F)(C(F)(F)F)N=C(CCC1CCCCC1)N2	.	.	54.5*	.	.
Cc1noc(C)c1S(=O)(=O)Nc1ccc2c(c1)CC(=O)N([C@H](C)CO)C[C@@H](C)[C@H](CN(C)Cc1ccc(Cl)c(Cl)c1)O2	4.0	-0.4	-16.7	-18.8	0.7
CC(C)NC(=O)Nc1ccc2c(c1)CC(=O)N(C)C[C@H](C)[C@H](CN(C)C(=O)OC(C)(C)C)O2	.	.	-4.6	.	.
Cc1cc(C(=O)OCC(=O)NCc2ccccc2)c2ccccc2n1	-2.0	-0.7	67.0*	-12.8	6.5
C[C@@H]1CN([C@H](C)CO)C(=O)c2cccc(NC(=O)CCCCCC(=O)Nc3ccccc3N)c2O[C@@H]1CN(C)Cc1ccccc1	-0.5	0.4	14.9	-12.7	-7.0
O=C1c2ccccc2-c2onc3c(N4CCN(CCO)CC4)cc(N4CCN(C(=O)c5ccco5)CC4)c1c23	75.8*	2.6	-8.1	-41.7	38.1
CC(=O)c1ccc(N=Nc2ccc(N(C)C)cc2)cc1	4.3	0.3	10.7	7.3	-2.7
COC(=O)C1=C(C)N(Cc2ccccc2C(F)(F)F)C(=NCc2ccc(C(F)(F)F)cc2)NC1c1ccc(Cl)cc1 (stereo not given)	.	0.2	-23.1	-10.3	-20.2
CC(C)OC(=O)c1nn2c(C(F)(F)F)cc(-c3ccc(Br)o3)nc2c1Br	.	.	157.2*	.	.
O=C(NCCN1CCOCC1)C1CCN(c2nc3ccccc3o2)CC1	40.3*	-7.1	8.1	-10.4	0.2
C[C@H](CO)N1C[C@H](C)[C@@H](CN(C)C(=O)NC2CCCC2)Oc2ncc(-c3ccncc3)cc2C1=O	0.5	-0.2	32.1	8.1	-0.4
O=C(NCC1OCCc2ccccc21)c1ccc(NC(=O)c2cccc(Br)c2)cc1 (stereo not given)	.	.	253.1*	.	.
O=C1CN(c2nc3ccccc3n3cnnc23)CC(=O)N1CCc1ccccc1	25.2*	0.1	.	-7.1	-14.5
CCCCCCCCCCCCCCCC[n+]1ccc(/C=N/O)cc1	4.5	-2.4	47.1*	88.0*	-2.5
COc1ccc(C(=O)Cc2ccc3c(c2)OCO3)c(O)c1	.	.	41.3*	.	.
SMILES	AF4-AF9 inh	ERAP1 inh	GSIS activator	RAD52 anneal inh	S100A4 inh HTS
CC(C)(C)c1cc(NCCCn2ccnc2)n2ncc(-c3ccc(Cl)cc3)c2n1	.	.	817.1*	.	.
CCn1c(SCC(=O)OC)nc2sc3c(c2c1=O)CCC3	.	.	14.9	.	.
COc1cccc(C2=NN(C(=O)CCCC(=O)O)C(c3cccs3)C2)c1 (stereo not given)	-8.4	2.4	17.3	-22.3	-1.1
COc1cc2sc3cc(NCCCN4CCOCC4)ccc3c(=O)c2cc1OC	3.4	.	12.5	80.7*	-8.9
C[C@@H]1ON(C)[C@H]2C[C@H]3c4[nH]c5cccc(-c6ccccc6)c5c4CCN3C[C@@H]12	.	-0.9	-10.0	-18.2	-21.1
C[C@@H]1CN(C)C(=O)c2cc(N(C)C)ccc2O[C@@H]1CN(C)S(C)(=O)=O	.	.	17.8	.	.
